Data set [1] relates to Hep 3B2. The experiment in a line: Increase in oxygen consumption rate of mitochondrial state 4 respiration in human Hep3B cells assessed as reinitiation of oligomycin-stalled cellular respiration by Clark-type oxygen electrode assay. It counts as functional, cell-based. In outline: (§1)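 Clark electrode oxygen consumption in cells with oligomycin (F0F1-ATPase inhibitor) stalling respiration, then compound added to test reinitiation; FCCP as standard uncoupler reference.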

The subject of data set [2] is T47D. As to the kind of experiment: Effect on mitochondrial membrane potential in human T47D cells at 30 uM after 30 mins by TMRM dye based fluorescence microscopy. Type of data set: functional, cell-based. An outline of the steps:
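T47D cells loaded with TMRM+ (37 °C, 2 h), then compound for 30 min; live epifluorescence imaging, fluorescence quantified per outlined cell in random fields. FCCP as positive control. Average ± SD from 20 cells.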

Data set [3] relates to T47D. As to the kind of experiment: Increase in oxygen consumption rate in digitonin permeabilized human T47D cells assessed as reinitiation of sodium azide-stalled cellular respiration at 30 uM relative to control. Type of data set: functional. In outline:
(§2)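 Digitonin-permeabilized T47D cells given sequential additions: NaN3 (10 mM) to suppress mitochondrial respiration, then compound (30 μM), solvent (2-propanol, 0.6%) or ascorbate (1 and 5 mM), all final. OCR after each addition normalized to NaN3 value; mean ± range of two experiments.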

Data set [4] relates to T47D. The experiment in a line: Induction of alteration in […] in human T47D cells assessed as intracellular calcium level at 30 uM after 30 mins by fura-2 dye based fluorescence assay. It counts as functional, cell-based. In outline:
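T47D cells loaded with fura-2 per manufacturer's instructions and treated 30 min; per-cell 340/380 nm excitation ratio taken as Ca2+ indicator by live microscopy. Average ± SD of 20 cells.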
A general note: A change in cytosolic calcium serves as a functional read-out for many receptors and channels.

Data set [5] deals with T47D. As to the kind of experiment: Increase in oxygen consumption rate in digitonin permeabilized human T47D cells assessed as reinitiation of sodium azide-stalled cellular respiration by oxytherm Clark-type electrode assay in presence of ascorbate relative to compound alone. It counts as functional, cell-based. An outline of the steps: as §2
Data set [6] relates to T47D. The experiment in a line: Inhibition of hypoxia-induced HIF-1 in human T47D cells cotransfected with pHRE-luciferase plasmid at 10 to 30 uM preincubated for 30 mins followed by hypoxia induction measured after 16 hrs by luciferase reporter gene assay. Type of data set: cell-based. In outline:
(§3)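 T47D cells transfected with pHRE-luc construct, exposed to hypoxia (1% O2, 16 h) with compound. Luciferase activity read; % inhibition = [1 − (luciferase)compound/(luciferase)control] × 100 against hypoxic media control. Emetine as positive control. Parallel viability by SRB. Average ± SD, n = 3.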

Data set [7] relates to T47D. As to the kind of experiment: Activation of hypoxia-induced HIF-1 in human T47D cells cotransfected with pHRE-luciferase plasmid at 1 to 3 uM preincubated for 30 mins followed by hypoxia induction measured after 16 hrs by luciferase reporter gene assay. Type of data set: cell-based. An outline of the steps: as §3
Data set [8] concerns T47D. As to the kind of experiment: Cytotoxicity against human T47D cells at 1 to 30 uM after 48 hrs by sulforhodamine B assay. It counts as functional, cell-based.
The test system of data set [9] is T47D. As to the kind of experiment: Cytostatic activity against human T47D cells at 1 to 30 uM after 48 hrs by sulforhodamine B assay. Type of data set: functional, cell-based. On the technique in general: Sulforhodamine B stains cellular protein and so reports cell mass.
Data set [10] concerns MDA-MB-231. As to the kind of experiment: Cytotoxicity against human MDA-MB-231 cells at 1 to 30 uM after 48 hrs by sulforhodamine B assay. Type of data set: functional, cell-based.
Data set [11] relates to MDA-MB-231. As to the kind of experiment: Cytostatic activity against human MDA-MB-231 cells at 1 to 30 uM after 48 hrs by sulforhodamine B assay. It counts as functional, cell-based.
In data set [12] the test system is T47D. The experiment in a line: Cytostatic activity against human T47D cells at 1 to 30 uM after 48 hrs by sulforhodamine B assay in presence of ascorbate. Type of data set: functional, cell-based.
Data set [13] has as its system MDA-MB-231. As to the kind of experiment: Cytostatic activity against human MDA-MB-231 cells at 1 to 30 uM after 48 hrs by sulforhodamine B assay in presence of ascorbate. Type of data set: functional, cell-based.
A short description of data set [14]: Neurotoxicity against rat CGN assessed as neuronal cell death at 30 uM after 24 hrs by Hoechst 33342/propidium iodide staining based assay. It counts as toxicity. In outline: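 Primary cerebellar granule neurons from rat pups, cultured 6–10 days, then exposed 24 h. Stained with Hoechst 33342 and propidium iodide; live (PI negative, healthy nuclei) versus dead or dying (PI positive, or condensed/fragmented nuclei) cells counted.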

The test system of data set [15] is T47D. The experiment in a line: Increase in oxygen consumption rate in digitonin permeabilized human T47D cells at 30 uM relative to control. It counts as functional. In outline:
as §2

The test system of data set [16] is T47D. As to the kind of experiment: Increase in oxygen consumption rate in human T47D cells at 30 uM by oxytherm Clark-type electrode assay relative to control. Type of data set: functional. In outline: (§4)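 Intact T47D cells; oxygen consumption rate measured by Oxytherm Clark electrode with or without compound, normalized to untreated control. FCCP as positive control. Mean + range of two independent experiments.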

For data set [17], the system named is T47D. The experiment in a line: Increase in oxygen consumption rate in human T47D cells by oxytherm Clark-type electrode assay. It counts as functional, cell-based. In outline: as §4
Data set [18] deals with T47D. The experiment in a line: Increase in oxygen consumption rate of mitochondrial state 4 respiration in human T47D cells assessed as reinitiation of oligomycin-stalled cellular respiration by Clark-type oxygen electrode assay. It counts as functional, cell-based. In outline:
as §1

For data set [19], the system named is Saccharomyces cerevisiae. The experiment in a line: Increase in oxygen consumption rate in Saccharomyces cerevisiae at 10 to 30 uM by oxytherm Clark-type electrode assay. Type of data set: functional, organism-based. An outline of the steps: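 Budding yeast oxygen consumption followed with an Oxytherm Clark electrode, with and without compound. Values normalized to untreated control; average + SD of three independent determinations, p < 0.05 significance versus untreated.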

From ChEMBL document CHEMBL3763158, “Sampangine (a Copyrine Alkaloid) Exerts Biological Activities through Cellular Redox Cycling of Its Quinone and Semiquinone Intermediates” (J Nat Prod, 2015) come the findings set out here.

Structures are written as SMILES. Activity calls are given as the source filed them. No cut-off for these calls is given here.

Take `O=C1c2ccccc2-c2nccc3ccnc1c23` [SAMPANGINE]: the outcome in data set [1], in data set [2], in data set [8], in data set [9], in data set [10] and in data set [11] was Active. In addition, the result in data set [12], in [13] and in [19] was Active. The Activity in data set [3] is 48%; in data set [5], “Dose-dependent effect”; in data set [7], “Dose-dependent effect”; in data set [14], “Toxic”; in data set [15], 46%; in data set [16], 50%. For the same molecule, the Activity result in data set [17] and in data set [18] was “Dose-dependent effect” in each case. For the same molecule, in [4], the result was inactive. Further, the inhibition entry in data set [6] is “Dose-dependent effect”. In addition, the “fold change (FC)” value in data set [16] amounted to 1.5.
